Measured values: article PMC6150782 (Journal of molecular neuroscience : MN, 2018)
Values after ≈ are worked out from the molar mass of the structure shown.

Key:
CB2 = CB2 (Homo sapiens, UniProt P34972); test: CB2 binding; details: 10 μM; 0.8 nM radioligand; human recombinant CHO cells
[1] = Metabolic stability in human liver microsomes; assay type: in vitro ADME
Method in brief: (§1)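 Test compound at 1 μM incubated with human or mouse liver microsomes for up to 60 min. Samples analysed by LTQ-Orbitrap XL mass spectrometry. Single determination per time point. Testosterone at 1 μM served as the metabolically labile control. Run by a contract lab.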

[2] = Metabolic stability in mouse liver microsomes; assay type: in vitro ADME
Method in brief: as §1

[3] = Mouse plasma pharmacokinetics; assay type: in vivo, CD1 mice
hippocampal cultures [4] = assay type: cell-based, rat
[5] = tested on: dissociated rat hippocampal cultures; assay type: cell-based
Method in brief: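 E18 rat hippocampal cultures at days 12–14 received test compound (5 concentrations, n=5, two plates) 5 min before 30 mM ethanol plus 300 μM ammonium acetate, then 5 h at 37 °C. Medium removed and 50 μM propidium iodide applied for 15 min in the dark at room temperature. Read at Ex536/Em590 minus cell-free blank wells. IC50 from 4-parameter logistic fit.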

[6] = Anticonvulsant activity in animal models; details: in vivo
PPARγ = molecular target: T1, PPARγ (Homo sapiens, UniProt P37231); test: PPARγ agonist binding; details: 10 μM; data not shown
T1 sequence (P37231 1-505): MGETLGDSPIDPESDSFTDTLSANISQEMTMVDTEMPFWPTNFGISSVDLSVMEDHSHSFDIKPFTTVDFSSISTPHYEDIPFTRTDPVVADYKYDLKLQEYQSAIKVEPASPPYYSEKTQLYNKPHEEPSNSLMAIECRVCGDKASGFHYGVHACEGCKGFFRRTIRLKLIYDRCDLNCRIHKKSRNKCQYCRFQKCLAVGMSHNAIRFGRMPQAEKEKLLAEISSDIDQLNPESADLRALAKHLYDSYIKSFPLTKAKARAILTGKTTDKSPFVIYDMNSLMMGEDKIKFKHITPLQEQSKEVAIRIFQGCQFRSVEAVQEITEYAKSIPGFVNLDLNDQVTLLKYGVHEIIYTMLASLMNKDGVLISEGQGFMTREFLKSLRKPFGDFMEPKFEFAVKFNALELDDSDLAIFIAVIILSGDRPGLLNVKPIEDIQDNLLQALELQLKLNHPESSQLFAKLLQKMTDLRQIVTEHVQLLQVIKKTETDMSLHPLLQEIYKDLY

Log P = assay type: physicochemical
hippocampal cultures [7] = test: Effect of CB2 antagonist AM 630 on neuroprotection from ethanol, CFDA assay; assay type: cell-based, rat; details: AM 630 0.1 to 100 nM; 30 mM ethanol; 10 μM CBD or 100 nM KLS-13019
hippocampal cultures [8] = assay type: cell-based, rat; details: for cell death response at 30 min or 60 min of incubation / time points with significant cell death differences from control: 30 μM cannabidiol, 100 μM KLS-13019, day 18–19 cultures
TRPV1 = TRPV1 (Homo sapiens, UniProt Q8NER1); test: TRPV1 receptor binding screen; details: 10 μM; data not shown
[9] = Plasma protein binding, equilibrium dialysis, mouse plasma; assay type: in vitro ADME; details: 1 μM, 5 hours at 37 °C
[10] = Aqueous solubility, shaken flask method; assay type: physicochemical
Method in brief: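 Shake-flask method at pH 1.2, 7.4 and 9.2. Dissolved concentration measured by HPLC against a standard curve.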

[11] = Plasma protein binding, equilibrium dialysis, human plasma; assay type: in vitro ADME; details: 1 μM, 5 hours at 37 °C
5HT1a = molecular target: T2, 5HT1a (Homo sapiens, UniProt P08908); test: 5HT1a agonist binding; details: 10 μM; data not shown
T2 sequence (P08908 1-422): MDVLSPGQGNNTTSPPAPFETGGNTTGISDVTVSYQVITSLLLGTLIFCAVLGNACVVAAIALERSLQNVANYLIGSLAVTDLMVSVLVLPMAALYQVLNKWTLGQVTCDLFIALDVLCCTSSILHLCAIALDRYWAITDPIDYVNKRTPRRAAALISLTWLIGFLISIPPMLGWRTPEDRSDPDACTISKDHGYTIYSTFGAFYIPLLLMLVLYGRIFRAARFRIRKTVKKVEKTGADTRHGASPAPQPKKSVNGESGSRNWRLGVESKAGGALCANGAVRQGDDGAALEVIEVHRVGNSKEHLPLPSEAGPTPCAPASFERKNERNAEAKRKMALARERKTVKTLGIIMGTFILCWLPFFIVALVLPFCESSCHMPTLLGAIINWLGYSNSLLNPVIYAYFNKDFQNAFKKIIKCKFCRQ

[12] = tested on: dissociated rat hippocampal cultures; assay type: cell-based; remark: listed apart in the source
Method in brief: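 Papain-dissociated E18 rat hippocampal cells at 10,000/well in serum-free Neurobasal/B27/GlutaMAX, used at days 12–14 after a medium change. Test compound (DMSO stock diluted in DPBS, ≤0.1% DMSO; 5 concentrations, n=5, two plates) added 5 min before 30 mM ethanol plus 300 μM ammonium acetate, then 5 h at 37 °C. CFDA 15 min at 37 °C, 30 min efflux wash, Triton lysis, Ex490/Em517. EC50 from 4-parameter logistic fit.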

hERG channel = hERG channel (Homo sapiens, UniProt Q12809); test: hERG channel binding assay; details: 10 μM; [3H]-dofetilide; HEK-293
Method in brief: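 Binding to human recombinant hERG expressed in HEK-293 cells, using 3 nM [3H]-dofetilide. Test compound at 10 μM, 60 min at room temperature. Non-specific binding defined with 25 μM terfenadine. Reported as % inhibition of control specific binding. Run by a contract lab.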

[13] = CD1 mice, plasma, 10 mg/kg p.o.
[14] = compound alone in Captisol, 5 hours, day 14 cultures
[15] = combined ethanol + ammonium acetate
[16] = male, CD1, mouse, plasma, po, 10 mg/kg

hERG channel, sequence (Q12809 whole entry): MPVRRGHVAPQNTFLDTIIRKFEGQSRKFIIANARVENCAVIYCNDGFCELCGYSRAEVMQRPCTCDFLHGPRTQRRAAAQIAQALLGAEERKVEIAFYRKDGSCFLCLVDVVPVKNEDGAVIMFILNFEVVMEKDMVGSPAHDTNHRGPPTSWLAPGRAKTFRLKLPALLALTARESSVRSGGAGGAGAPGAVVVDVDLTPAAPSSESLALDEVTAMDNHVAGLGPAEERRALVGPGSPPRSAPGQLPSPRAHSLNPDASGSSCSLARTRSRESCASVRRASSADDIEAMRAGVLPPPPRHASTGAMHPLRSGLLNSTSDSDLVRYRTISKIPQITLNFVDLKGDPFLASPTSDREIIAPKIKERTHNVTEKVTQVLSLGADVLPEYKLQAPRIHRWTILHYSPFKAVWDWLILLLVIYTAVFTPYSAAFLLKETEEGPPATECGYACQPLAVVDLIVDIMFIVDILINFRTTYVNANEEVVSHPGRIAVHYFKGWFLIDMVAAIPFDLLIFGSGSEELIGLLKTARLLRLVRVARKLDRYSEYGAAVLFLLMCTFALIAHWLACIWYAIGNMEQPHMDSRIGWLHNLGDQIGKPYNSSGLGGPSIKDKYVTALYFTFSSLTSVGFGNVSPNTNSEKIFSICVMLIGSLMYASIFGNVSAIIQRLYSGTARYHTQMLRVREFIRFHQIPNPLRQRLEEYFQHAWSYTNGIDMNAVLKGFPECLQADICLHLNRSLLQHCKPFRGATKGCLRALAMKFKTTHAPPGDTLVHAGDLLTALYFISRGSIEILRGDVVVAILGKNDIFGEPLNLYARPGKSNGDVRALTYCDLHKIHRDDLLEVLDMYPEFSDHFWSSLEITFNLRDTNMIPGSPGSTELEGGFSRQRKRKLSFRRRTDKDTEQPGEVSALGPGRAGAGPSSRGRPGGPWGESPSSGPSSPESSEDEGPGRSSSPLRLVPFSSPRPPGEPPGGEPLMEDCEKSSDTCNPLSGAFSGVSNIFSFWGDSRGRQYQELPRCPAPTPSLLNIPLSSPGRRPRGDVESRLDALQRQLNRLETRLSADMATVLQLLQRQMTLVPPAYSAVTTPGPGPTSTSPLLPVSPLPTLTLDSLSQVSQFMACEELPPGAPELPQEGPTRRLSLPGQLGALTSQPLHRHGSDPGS
TRPV1, sequence (Q8NER1 whole entry, species assumed): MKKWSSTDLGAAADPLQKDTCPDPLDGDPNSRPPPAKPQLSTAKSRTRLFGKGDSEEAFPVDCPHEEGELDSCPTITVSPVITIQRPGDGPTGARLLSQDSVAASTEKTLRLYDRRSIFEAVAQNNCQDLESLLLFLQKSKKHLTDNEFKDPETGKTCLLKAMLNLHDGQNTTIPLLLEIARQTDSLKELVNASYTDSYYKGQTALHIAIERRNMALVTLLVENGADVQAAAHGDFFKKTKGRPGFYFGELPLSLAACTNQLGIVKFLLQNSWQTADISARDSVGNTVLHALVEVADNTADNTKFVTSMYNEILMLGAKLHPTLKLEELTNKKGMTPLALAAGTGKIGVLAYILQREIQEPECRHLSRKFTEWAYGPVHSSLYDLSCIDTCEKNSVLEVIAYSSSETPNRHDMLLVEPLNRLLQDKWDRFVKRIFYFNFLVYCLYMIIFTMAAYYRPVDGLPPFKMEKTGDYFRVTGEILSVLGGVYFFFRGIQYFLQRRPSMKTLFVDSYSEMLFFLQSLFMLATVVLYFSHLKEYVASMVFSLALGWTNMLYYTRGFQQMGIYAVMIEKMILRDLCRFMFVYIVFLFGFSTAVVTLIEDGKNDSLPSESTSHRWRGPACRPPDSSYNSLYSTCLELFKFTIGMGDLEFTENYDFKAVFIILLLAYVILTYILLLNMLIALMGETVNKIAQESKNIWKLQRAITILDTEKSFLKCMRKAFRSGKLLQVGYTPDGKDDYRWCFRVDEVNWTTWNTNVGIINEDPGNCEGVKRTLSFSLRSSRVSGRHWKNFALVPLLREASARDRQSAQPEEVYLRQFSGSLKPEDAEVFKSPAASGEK
CB2, sequence (P34972 whole entry): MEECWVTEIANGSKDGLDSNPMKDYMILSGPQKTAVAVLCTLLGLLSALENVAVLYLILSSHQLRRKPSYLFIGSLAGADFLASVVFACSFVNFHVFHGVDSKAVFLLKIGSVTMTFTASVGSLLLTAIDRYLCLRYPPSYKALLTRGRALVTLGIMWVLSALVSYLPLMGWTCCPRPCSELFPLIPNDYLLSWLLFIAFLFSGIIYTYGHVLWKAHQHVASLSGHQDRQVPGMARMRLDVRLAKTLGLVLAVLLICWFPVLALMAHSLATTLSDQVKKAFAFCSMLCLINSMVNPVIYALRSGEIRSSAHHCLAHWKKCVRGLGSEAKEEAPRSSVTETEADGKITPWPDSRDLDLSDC

## C=C(C)[C@@H]1CCC(C)=C[C@H]1c1c(O)cc(CC2CN(C(C)=O)C2)cc1O [KLS-13019]
CB2
  displacement of 3H-WIN-55212-2 radioactivity at CB2: 55%
[1]; human liver microsomes, 1 μM
  Microsomal stability Human T 1/2: 5.69 min
[2]; mouse liver microsomes, 1 μM
  Microsomal stability Mouse T 1/2: 5.67 min
[3]; CD1 mice, IV 2 mg/kg
  CL IV 2 mg/kg: 76.7 mL/min/kg
  Vss IV 2 mg/kg: 3.2 L/kg
[3]; [13]
  AUC p.o.: 617 ng·h/mL
  Cmax at 10 mg/kg p.o.: 1080 ng/mL
  Tmax p.o.: 15 min
[3]; CD1 mice, oral 10 mg/kg, IV 2 mg/kg
  F% (oral bioavailability): 67%
[3]; mice
  fold increase in F% in comparison to CBD: > 8 fold
[3]; mice, 10 mg/kg p.o.
  fold increase in AUC compared to CBD: 2.3 fold
[3]; mice, i.v. 2 mg/kg
  clearance (CL), i.v. arm: 4.6 mL/min/kg
[3]; mice, p.o.
  increase in T 1/2 in comparison to CBD: more than 50%
Hippocampal cultures [4]; [14]
  TC50, neuronal viability assay: 81 µM
Hippocampal cultures [4]; day 14 cultures, 5 hours
  maximal toxicity, % of control values: 73 ± 3 % of control
Hippocampal cultures [4]; day 19 cultures, time course at 30 μM cannabidiol, 100 μM KLS-13019
  maximal achieved toxicity, % of control, neuronal viability assay: 62 ± 3 % of control
Hippocampal cultures [4]; viability and cell death assays
  fold increase in TC50 relative to CBD: 5 fold
[5]; [15]
  efficacy of neuroprotection back to control levels (PI): full efficacy
  fold increase in neuroprotective potency vs CBD (relative IC50s, PI): 15 fold
[5]; read-out: IC50 for PI (neuroprotection), 30 mM Ethanol + 300 μM Ammonium Acetate, 5 hours, days 12–14
  IC50: 0.203 µM
[6]
  anticonvulsant activity in animal models: lack of anticonvulsant activity
PPARγ
  receptor binding PPARγ (agonist): no detectable interactions
Log P
  Log P: 3.42
Hippocampal cultures [7]
  effect of CB2 antagonist AM 630 on compound-mediated neuroprotection: had no effect
Hippocampal cultures [8]
  cell death response at 30 min or 60 min of incubation: no significant changes from controls
  time points with significant cell death differences from control: ≥ 3 h
Hippocampal cultures [8]; [14]
  TC50, cell death assay: ~100 µM
TRPV1
  receptor binding TRPV1 (agonist): no detectable interactions
  receptor binding TRPV1 (antagonist): no detectable interactions
[9]
  Plasma protein binding Mouse % bound: 99.2%
[10]
  Aqueous solubility: 87 µM
  fold increase in aqueous solubility in comparison to CBD: > five
[11]
  Plasma protein binding Human % bound: 99.2%
5HT1a
  receptor binding to 5HT-1a agonist site: no detectable interactions
[12]; [15]
  efficacy of neuroprotection back to control levels (CFDA): full efficacy
  fold increase in neuroprotective potency vs CBD (relative EC50s, CFDA): 31 fold
[12]; read-out: EC50 for CFDA (neuroprotection), 30 mM Ethanol + 300 μM Ammonium Acetate, 5 hours, days 12–14
  EC50: 0.127 ± 0.027 µM
hERG channel
  hERG Potassium channel % Inhibition of specific binding: 12%

## O=C1CSC(c2ccccc2Cl)c2cc(Cl)ccc2N1 (stereo not shown) [CGP-37157, 7-Chloro-5-(2-chlorophenyl)-1,5-dihydro-4,1-benzothiazepin-2(3H)-one, reference compound]
Hippocampal cultures [8]; 5 hours, day 14 cultures
  concentration with significant increase in propidium iodide fluorescence: 100 µM

## C=C(C)[C@@H]1CCC(C)=C[C@H]1c1c(O)cc(CCCCC)cc1O [Cannabidiol, reference compound]
[1]; human, liver microsomes
  half-life at 1 μM: 3.75 min
[2]; mouse, liver microsomes
  half-life at 1 μM: < 5 min
[3]; CD1 mice, IV 2 mg/kg
  CL IV 2 mg/kg: 120 mL/min/kg
[3]; CD1 mice, plasma, 10 mg/kg p.o., 10 mg/kg
  T 1/2 p.o.: 207 min
[3]; male, CD1, mouse, plasma, iv, 2 mg/kg
  Vd: 7.5 L/kg
[3]; male, CD1, mouse, plasma, oral, 10 mg/kg
  bioavailability: 8%
[3]; [16]
  AUC: 268 ng·h/mL
  Cmax: 51 ng/mL
[5]; [15]
  efficacy of neuroprotection back to control levels (PI): full efficacy
Hippocampal cultures [7]
  effect of CB2 antagonist AM 630 on compound-mediated neuroprotection: significantly attenuated
Hippocampal cultures [8]
  cell death response at 30 min or 60 min of incubation: no significant changes from controls
  time points with significant cell death differences from control: ≥ 3 h
[10]; aqueous medium
  solubility: 17 µM (≈ 5.35 µg/mL)
[12]; [15]
  efficacy of neuroprotection back to control levels (CFDA): full efficacy
[12]; hippocampal cultures
  concentration required for full efficacy against oxidative stress toxicity: 10 µM
hERG channel
  hERG Potassium channel % Inhibition of specific binding: 73%
